This is an account of results in ChEMBL document CHEMBL1138124, “Novel sulfonanilide analogues suppress aromatase expression and activity in breast cancer cells independent of COX-2 inhibition” (J Med Chem, 2006).

The target of data set [1] is T1, Aromatase (Homo sapiens, UniProt P11511).
T1 sequence (P11511 whole entry): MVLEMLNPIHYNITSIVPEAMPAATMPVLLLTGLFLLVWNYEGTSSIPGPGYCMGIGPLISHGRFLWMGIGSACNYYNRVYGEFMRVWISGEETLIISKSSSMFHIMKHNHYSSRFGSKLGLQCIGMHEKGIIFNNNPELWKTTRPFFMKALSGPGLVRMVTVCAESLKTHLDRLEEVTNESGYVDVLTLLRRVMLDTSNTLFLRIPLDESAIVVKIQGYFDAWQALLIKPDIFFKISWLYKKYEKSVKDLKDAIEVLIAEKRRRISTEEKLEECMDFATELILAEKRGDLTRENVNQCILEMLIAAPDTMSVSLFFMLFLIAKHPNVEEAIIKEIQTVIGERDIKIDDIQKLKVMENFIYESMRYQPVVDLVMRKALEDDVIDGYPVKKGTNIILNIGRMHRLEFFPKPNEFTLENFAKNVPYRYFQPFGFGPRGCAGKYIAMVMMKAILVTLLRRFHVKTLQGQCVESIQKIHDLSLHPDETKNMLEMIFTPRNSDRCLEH
Put plainly: Inhibition of aromatase activity in human placental microsomes at 5 uM. Details: species or system Placenta. The procedure, abridged:
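Human term placental microsomes (50 µg protein) incubated with 100 nM [1β-3H]androst-4-ene-3,17-dione for 15 min at 37 °C, compound at 5 µM. Quenched with chloroform; released 3H2O counted. Triplicates, with background taken from boiled microsomes. 50 µM aminoglutethimide served as positive control. Normalized to vehicle; three independent determinations.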

Data set [2] relates to MDA-MB-231. In words: Reduction in PGE2 levels in MDA-MB-231 cell. Type of data set: functional, cell-based. Conditions: Homo sapiens. In outline: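 MDA-MB-231 cells in phenol red-free MEM with 10% FBS were plated at 15 × 10^4 per dish, adhered overnight, then serum-starved 24 h. They were then treated 24 h at 37 °C with 25 µM agent or DMSO. PGE2 in the medium was measured by ELISA and normalized to total protein from NaOH extracts; mean ± SEM, n = 6.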

In data set [3] the test system is SK-BR-3. In words: Reduction in CYP19 mRNA expression in SKBr3 cells after 24h exposure to 25uM relative to control. The conditions noted are these: Homo sapiens. The data set is classed as functional, cell-based. In outline:
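SK-BR-3 cells were exposed 24 h to 25 µM agent or vehicle and total RNA isolated. DNase-treated RNA (2 µg) was reverse transcribed with random hexamers. CYP19 transcripts were quantified by real-time PCR (50 cycles, 95 °C 15 s / 60 °C 1 min), with 18S rRNA as housekeeping reference, relative to vehicle control.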

Active and inactive are the calls of the source. The rule behind the calls is not given here.

`CS(=O)(=O)Nc1ccc([N+](=O)[O-])cc1OC1CCCC1`: in data set [1], the Inhibition result is on record as “Not Active”. In addition, the result in data set [2] was Active. Regarding `CCCCCCCCCOc1cc([N+](=O)[O-])ccc1N(C)S(C)(=O)=O`, in data set [1], the Inhibition entry is “Not Active”. For the compound `CCC(CC)Oc1cc([N+](=O)[O-])ccc1NS(C)(=O)=O`, the Inhibition entry in data set [1] is recorded as “Not Active”. Further, the outcome in data set [2] and in data set [3] was Active. Turning to `CN(c1ccc([N+](=O)[O-])cc1OC1CCCC1)S(C)(=O)=O`, the Inhibition entry in data set [1] was “Not Active”. Moreover, the result in data set [2] was inactive. Regarding `CC(C)Oc1cc([N+](=O)[O-])ccc1NS(C)(=O)=O`, the Inhibition result in data set [1] is listed as “Not Active”.

`COc1cc([N+](=O)[O-])ccc1N(C)S(C)(=O)=O`: in data set [1], the Inhibition result was “Not Active”. Take `CN(c1ccc([N+](=O)[O-])cc1OCC1CCCCC1)S(C)(=O)=O`: the Inhibition result in data set [1] is “Not Active”. Besides, the result in data set [2] was inactive. For the compound `COc1cc([N+](=O)[O-])ccc1NS(C)(=O)=O`, the Inhibition result in data set [1] is given as “Not Active”.

Regarding `CCCOc1cc([N+](=O)[O-])ccc1N(C)S(C)(=O)=O`, the Inhibition result in data set [1] was “Not Active”. Take `CCCCCCCCCOc1cc([N+](=O)[O-])ccc1NS(C)(=O)=O`: the Inhibition entry in data set [1] was “Not Active”.

With `CN(c1ccc([N+](=O)[O-])cc1OC1CCCCC1)S(C)(=O)=O`, the Inhibition entry in data set [1] was “Not Active”. Also, the result in data set [2] was inactive. In addition, in data set [3], the outcome was Active. For `CCCCCCOc1cc([N+](=O)[O-])ccc1N(C)S(C)(=O)=O`, the Inhibition entry in data set [1] is given as “Not Active”. Take `CS(=O)(=O)Nc1ccc([N+](=O)[O-])cc1OCC1CCCCC1`: the Inhibition entry in data set [1] was “Not Active”. For `CCC(CC)Oc1cc([N+](=O)[O-])ccc1N(C)S(C)(=O)=O`, in data set [1], the Inhibition result is given as “Not Active”. The result in data set [2] was inactive. Further, the result in data set [3] was Active.

For the compound `CCCCCCOc1cc([N+](=O)[O-])ccc1NS(C)(=O)=O`, in data set [1], the Inhibition entry was “Not Active”. With `CC(C)Oc1cc([N+](=O)[O-])ccc1N(C)S(C)(=O)=O`, the Inhibition result in data set [1] was “Not Active”.

For the compound `CS(=O)(=O)Nc1ccc([N+](=O)[O-])cc1OC1CCCCC1` [NS-398], the Inhibition entry in data set [1] was “Not Active”. Moreover, the outcome in data set [2] and in data set [3] was Active.

Regarding `CCCOc1cc([N+](=O)[O-])ccc1NS(C)(=O)=O`, the Inhibition entry in data set [1] is recorded as “Not Active”.
